Data published in ChEMBL document CHEMBL1781935, “Amberlite-IRA-402 (OH) ion exchange resin mediated synthesis of indolizines, pyrrolo [1,2-a] quinolines and isoquinolines: antibacterial and antifungal evaluation of the products” (2011).
In brackets after ≈: the same amount, converted by molar mass. Activity calls are given as the source filed them. The calls are words filed in the database; no cut-off is given here.

Legend:
[1] = system: Aspergillus niger; experiment: Antifungal activity against Aspergillus niger after 96 hrs; format: functional
In short: (§1)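 Clinical isolates grown on Sabouraud dextrose agar at 28 °C. MIC was set by broth dilution in Sabouraud dextrose broth (0.1 ml of 2 × 10^5 spores/ml, 1–1500 µg/ml) or by agar dilution (2 × 10^5 spores/spot), with an antibiotic control, at 28 °C for 96 h. The lowest concentration with no visible growth was taken.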

[2] = system: Candida albicans; experiment: Antifungal activity against Candida albicans after 96 hrs; format: functional; in short: as §1
[3] = system: Cryptococcus neoformans; experiment: Antifungal activity against […] after 96 hrs; format: functional; in short: as §1
[4] = system: Candida tropicalis; experiment: Antifungal activity against Candida tropicalis after 96 hrs; format: functional; in short: as §1
[5] = system: Escherichia coli; experiment: Antibacterial activity against Escherichia coli ATCC 25938 at 1 to 1000 ug/ml after overnight incubation by disc diffusion method; format: functional
In short: (§2)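 Disc diffusion on Mueller-Hinton agar. Plates seeded with 0.1 ml bacterial suspension (2 × 10^6 cfu/ml). Sterile 6 mm paper discs were impregnated with compound solutions at 1–1000 µg/ml and incubated at 37 °C overnight. Read-out was the diameter of the clear inhibition zone. Stocks were 1 mg/ml in 4% Tween 80 or 4% propylene glycol.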

[6] = system: Micrococcus luteus; experiment: Antibacterial activity against Micrococcus luteus AGD1; format: functional
In short: (§3)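 MIC by broth and agar dilution. Broth: 0.1 ml suspension (2 × 10^6 cfu/ml) in Mueller-Hinton broth with test drug at 1–1000 µg/ml, 37 °C overnight. Agar: serial drug dilutions in Mueller-Hinton agar, spot-inoculated with 2 × 10^6 cfu/spot, 37 °C for 24 h. MIC was the lowest concentration with no visible growth. Antibiotic controls were included.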

[7] = system: Pseudomonas aeruginosa; experiment: Antibacterial activity against Pseudomonas aeruginosa ATCC 27853 at 1 to 1000 ug/ml after overnight incubation by disc diffusion method; format: functional; in short: as §2
[8] = system: Bacillus subtilis; experiment: Antibacterial activity against Bacillus subtilis UC564; format: functional; in short: as §3
[9] = system: Pseudomonas aeruginosa; experiment: Antibacterial activity against Pseudomonas aeruginosa ATCC 27853; format: functional; in short: as §3
[10] = system: Shigella dysenteriae; experiment: Antibacterial activity against Shigella dysenteriae isolate 3 at 10 to 80 ug/ml after overnight incubation by broth dilution method; format: functional, organism-based
[11] = system: Klebsiella pneumoniae; experiment: Antibacterial activity against Klebsiella pneumoniae isolate J/1/4; format: functional; in short: as §3
[12] = system: Shigella flexneri; experiment: Antibacterial activity against Shigella flexneri DN13; format: functional; in short: as §3
[13] = system: Pseudomonas aeruginosa; experiment: Antibacterial activity against Pseudomonas aeruginosa ATCC 27853 at 10 to 80 ug/ml after overnight incubation by broth dilution method; format: functional, organism-based
In short: (§4)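 Bactericidal testing with double-fold drug dilutions in Mueller-Hinton broth. Tubes inoculated with 1 ml suspension (2 × 10^6 cfu/ml) and shaken at 200 rpm at 37 °C for 24 h. Drug was added at mid-logarithmic growth. Viable colony counts were taken from 1.0 ml aliquots plated on nutrient agar.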

[14] = system: Bacillus subtilis; experiment: Antibacterial activity against Bacillus subtilis UC564 at 10 to 80 ug/ml after overnight incubation by broth dilution method; format: functional, organism-based; in short: as §4
[15] = system: Salmonella typhi; experiment: Antibacterial activity against Salmonella typhi DIRW; format: functional, Salmonella enterica subsp. enterica serovar Typhi; settings: Salmonella enterica
[16] = system: Micrococcus luteus; experiment: Antibacterial activity against Micrococcus luteus AGD1 at 1 to 1000 ug/ml after overnight incubation by disc diffusion method; format: functional; in short: as §2
[17] = system: Escherichia coli; experiment: Antibacterial activity against Escherichia coli ATCC 25938 at 10 to 80 ug/ml after overnight incubation by broth dilution method; format: functional, organism-based; in short: as §4
[18] = system: Vibrio parahaemolyticus; experiment: Antibacterial activity against Vibrio parahaemolyticus isolate 72016 at 1 to 1000 ug/ml after overnight incubation by disc diffusion method; format: functional; in short: as §2
[19] = system: Vibrio cholerae; experiment: Antibacterial activity against Vibrio cholerae isolate 720 at 1 to 1000 ug/ml after overnight incubation by disc diffusion method; format: functional
[20] = system: Enterococcus faecalis; experiment: Antibacterial activity against Streptococcus faecalis isolate 29212; format: functional; in short: as §3
[21] = system: Shigella dysenteriae; experiment: Antibacterial activity against Shigella dysenteriae isolate 3 at 1 to 1000 ug/ml after overnight incubation by disc diffusion method; format: functional
[22] = system: Staphylococcus aureus; experiment: Antibacterial activity against Staphylococcus aureus ATCC 25923 at 10 to 80 ug/ml after overnight incubation by broth dilution method; format: functional, organism-based; in short: as §4
[23] = system: Vibrio cholerae; experiment: Antibacterial activity against Vibrio cholerae isolate 7201 at 1 to 1000 ug/ml after overnight incubation by disc diffusion method; format: functional
[24] = system: Vibrio parahaemolyticus; experiment: Antibacterial activity against Vibrio parahaemolyticus isolate 72016; format: functional; in short: as §3
[25] = system: Vibrio cholerae; experiment: Antibacterial activity against Vibrio cholerae isolate 7201; format: functional
[26] = system: Shigella dysenteriae; experiment: Antibacterial activity against Shigella dysenteriae isolate 3; format: functional
[27] = system: Vibrio cholerae; experiment: Antibacterial activity against Vibrio cholerae isolate 7201 at 10 to 80 ug/ml after overnight incubation by broth dilution method; format: functional, organism-based
[28] = system: Staphylococcus aureus; experiment: Antibacterial activity against Staphylococcus aureus ATCC 25923 at 1 to 1000 ug/ml after overnight incubation by disc diffusion method; format: functional; in short: as §2
[29] = system: Klebsiella pneumoniae; experiment: Antibacterial activity against Klebsiella pneumoniae isolate J/1/4 at 1 to 1000 ug/ml after overnight incubation by disc diffusion method; format: functional; in short: as §2
[30] = system: Escherichia coli; experiment: Antibacterial activity against Escherichia coli ATCC 25938; format: functional; in short: as §3
[31] = system: Staphylococcus aureus; experiment: Antibacterial activity against Staphylococcus aureus ATCC 25923; format: functional; in short: as §3
[32] = system: Salmonella typhimurium; experiment: Antibacterial activity against Salmonella Typhimurium isolate 11 at 1 to 1000 ug/ml after overnight incubation by disc diffusion method; format: functional, organism-based; settings: Salmonella enterica subsp. enterica serovar Typhimurium; in short: as §2
[33] = system: Bacillus subtilis; experiment: Antibacterial activity against Bacillus subtilis UC564 at 1 to 1000 ug/ml after overnight incubation by disc diffusion method; format: functional; in short: as §2
[34] = system: Shigella flexneri; experiment: Antibacterial activity against Shigella flexneri DN13 at 1 to 1000 ug/ml after overnight incubation by disc diffusion method; format: functional; in short: as §2
[35] = system: Enterococcus faecalis; experiment: Antibacterial activity against Enterococcus faecalis isolate 29212 at 1 to 1000 ug/ml after overnight incubation by disc diffusion method; format: functional; in short: as §2
[36] = system: Salmonella typhimurium; experiment: Antibacterial activity against Salmonella Typhimurium isolate 11; format: functional, Salmonella enterica subsp. enterica serovar Typhimurium; settings: Salmonella enterica; in short: as §3
[37] = system: Salmonella typhi; experiment: Antibacterial activity against Salmonella typhi DIRW at 1 to 1000 ug/ml after overnight incubation by disc diffusion method; format: functional
[38] = system: Aspergillus niger; experiment: Antifungal activity against Aspergillus niger after 96 hrs by dry weight calculation; format: functional, organism-based
In short: (§5)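 Fungicidal testing with double-fold drug dilutions in Sabouraud dextrose broth. Tubes inoculated with 1 ml spore suspension (2 × 10^5 spores/ml) and shaken at 200 rpm at 28 °C for 96 h. Drug was added at mid-logarithmic growth. Growth was measured as sample dry weight after drying at 60 °C.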

[39] = system: Cryptococcus neoformans; experiment: Antifungal activity against […] at 1 to 1500 ug/ml after 96 hrs by disc diffusion method; format: functional, organism-based
In short: (§6)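 Disc diffusion on Sabouraud dextrose agar. Plates seeded with 0.1 ml fungal spore suspension (2 × 10^5 spores/ml). Sterile 6 mm discs were impregnated with compound solutions at 1–1500 µg/ml and incubated at 28 °C for 96 h. Read-out was the clear inhibition zone. Strains were clinical isolates.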

[40] = system: Candida albicans; experiment: Antifungal activity against Candida albicans at 1 to 1500 ug/ml after 96 hrs by disc diffusion method; format: functional; in short: as §6
[41] = system: Candida tropicalis; experiment: Antifungal activity against Candida tropicalis at 1 to 1500 ug/ml after 96 hrs by disc diffusion method; format: functional; in short: as §6
[42] = system: Aspergillus niger; experiment: Antifungal activity against Aspergillus niger at 1 to 1500 ug/ml after 96 hrs by disc diffusion method; format: functional; in short: as §6
[43] = system: Candida albicans; experiment: Antifungal activity against Candida albicans after 96 hrs by dry weight calculation; format: functional, organism-based; in short: as §5
[44] = Salmonella enterica subsp. enterica serovar Typhi

| Structure (SMILES) | diameter of the inhibition zone (DIZ) [5] | MIC [6] [µg/mL] | diameter of the inhibition zone (DIZ) [7] | MIC [8] [µg/mL] | MIC [9] [µg/mL] | MIC [11] [µg/mL] | MIC [12] [µg/mL] | MIC [15] [µg/mL] | diameter of the inhibition zone (DIZ) [16] | diameter of the inhibition zone (DIZ) [18] | diameter of the inhibition zone (DIZ) [19] | MIC [20] [µg/mL] | diameter of the inhibition zone (DIZ) [21] [mm] | diameter of the inhibition zone (DIZ) [23] | MIC [24] [µg/mL] | MIC [25] [µg/mL] | MIC [26] [µg/mL] | diameter of the inhibition zone (DIZ) [28] | diameter of the inhibition zone (DIZ) [29] [mm] | MIC [30] [µg/mL] | also measured |
| --- | --- | --- | --- | --- | --- | --- | --- | --- | --- | --- | --- | --- | --- | --- | --- | --- | --- | --- | --- | --- | --- |
| OC(Cn1cncn1)(Cn1cncn1)c1ccc(F)cc1F [FLUCONAZOLE] | – | – | – | – | – | – | – | – | – | – | – | – | – | – | – | – | – | – | – | – | MIC [1]: 10 µg/mL (≈ 32.7 µM); MIC [2]: 4 µg/mL (≈ 13.1 µM); MIC [3]: 8 µg/mL (≈ 26.1 µM); MIC [4]: 8 µg/mL (≈ 26.1 µM) |
| N#Cc1cc2ccccn2c1C(=O)c1ccccc1 | inactive | 256 (≈ 1040 µM) | inactive | 16 (≈ 65 µM) | > 500 | 64 (≈ 260 µM) | 500 (≈ 2030 µM) | 500 (≈ 2030 µM) | 7.5 mm | 7.5 mm | 10 mm | 500 (≈ 2030 µM) | 9 | 10 mm | 256 (≈ 1040 µM) | 16 (≈ 65 µM) | 128 (≈ 520 µM) | 12.1 mm | 8.9 | > 500 | Activity [10]: Active; Activity [13]: Active; Activity [14]: Active; Activity [17]: Active; Activity [22]: Active; Activity [27]: Active; MIC [31]: 32 µg/mL (≈ 130 µM); diameter of the inhibition zone (DIZ) [32]: inactive; diameter of the inhibition zone (DIZ) [33]: 9.7 mm; diameter of the inhibition zone (DIZ) [34]: inactive; diameter of the inhibition zone (DIZ) [35]: inactive; MIC [36]: 500 µg/mL (≈ 2030 µM); diameter of the inhibition zone (DIZ) [37, 44]: inactive |
| COC(=O)c1c(C(=O)OC)c2ccc3ccccc3n2c1C(=O)c1ccccc1 | 12.1 mm | > 500 | inactive | 32 (≈ 82.6 µM) | > 500 | 64 (≈ 165 µM) | 500 (≈ 1290 µM) | 128 (≈ 330 µM) | inactive | inactive | inactive | 64 (≈ 165 µM) | 11.5 | inactive | > 500 | 500 (≈ 1290 µM) | 16 (≈ 41.3 µM) | inactive | 10 | > 500 | Activity [10]: Active; Activity [13]: Active; Activity [14]: Active; Activity [17]: Active; Activity [22]: Active; Activity [27]: Active; MIC [31]: 500 µg/mL (≈ 1290 µM); diameter of the inhibition zone (DIZ) [32]: inactive; diameter of the inhibition zone (DIZ) [33]: 10.2 mm; diameter of the inhibition zone (DIZ) [34]: inactive; diameter of the inhibition zone (DIZ) [35]: 12 mm; MIC [36]: 500 µg/mL (≈ 1290 µM); diameter of the inhibition zone (DIZ) [37]: 7.5 mm |
| O=C(c1ccccc1)c1c(-c2ccccc2)cc2c3ccccc3ccn12 | 10 mm | 500 (≈ 1440 µM) | 8.1 mm | 32 (≈ 92.1 µM) | 128 (≈ 368 µM) | 64 (≈ 184 µM) | 500 (≈ 1440 µM) | > 500 | inactive | inactive | 9 mm | 500 (≈ 1440 µM) | 8 | 9 mm | 500 (≈ 1440 µM) | 64 (≈ 184 µM) | 128 (≈ 368 µM) | 8.5 mm | 10.5 | 32 (≈ 92.1 µM) | MIC [1]: 500 µg/mL (≈ 1440 µM); Activity [38]: Dose-dependent effect; diameter of the inhibition zone (DIZ) [39]: inactive; diameter of the inhibition zone (DIZ) [40]: 30 mm; diameter of the inhibition zone (DIZ) [41]: 10 mm; MIC [2]: 500 µg/mL (≈ 1440 µM); diameter of the inhibition zone (DIZ) [42]: 12 mm; Activity [43]: Dose-dependent effect; MIC [31]: 128 µg/mL (≈ 368 µM); diameter of the inhibition zone (DIZ) [32]: inactive; diameter of the inhibition zone (DIZ) [33]: 10.2 mm; diameter of the inhibition zone (DIZ) [34]: inactive; diameter of the inhibition zone (DIZ) [35]: inactive; MIC [36]: > 500 µg/mL; MIC [4]: 1000 µg/mL (≈ 2880 µM); diameter of the inhibition zone (DIZ) [37, 44]: inactive |
